Values after ≈ are worked out from the molar mass of the structure shown.
Legend:
Staphylococcus aureus = test: Antibacterial activity against Staphylococcus aureus subsp. aureus str. Newman assessed as reduction in bacterial growth incubated for 24 hrs; type: functional
Procedure, shortened: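 Overnight culture diluted 1:1000 in TSB, grown to A600 0.6-0.8, then diluted 1:400 in TSB. Aliquots incubated with the compound at a range of concentrations. A600 read every 1 hr for 24 hr to build growth curves. Technical triplicates per point; three independent experiments.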

Sortase A [1] = target: T1, Sortase A (Staphylococcus aureus, UniProt Q9S446, DELTAN24); test: Inhibition of Staphylococcus aureus SrtA delta N24 mutant expressed in Escherichia coli BL21 (DE3) using Abz-LPATG-Dnp substrate incubated for 20 mins by FRET-based assay
Procedure, shortened: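 His-tagged SrtAΔN24 (1 µM) was preincubated 20 min at rt with compound (0.2–100 µM) in 50 mM Tris-HCl pH 7.5, 150 mM NaCl, 5 mM CaCl2. Abz-LPATG-Dnp was added at 10 µM and fluorescence (ex 309 / em 420 nm) was read each minute for 20 min. IC50 came from a sigmoidal fit. Technical triplicates, three independent experiments.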

Sortase A [2] = target: T1, Sortase A; test: Inhibition of Staphylococcus aureus SrtA delta N24 mutant expressed in Escherichia coli BL21 (DE3) assessed as reduction in IsdA (64 to 323 residues) transpeptidation incubated for 20 mins by SDS-PAGE analysis
Procedure, shortened: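 His-tagged SrtAΔN24 (100 µg) was preincubated 20 min at rt with compound (1–25 µM) in 50 mM Tris-HCl pH 7.5, 150 mM NaCl, 5 mM CaCl2. IsdA64-323 (150 µg) and 3 mM Gly3 were then added for 1.5 hr at 37 °C. […] Three independent experiments.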

| SMILES | MIC (Staphylococcus aureus) | IC50 (Sortase A [1]) | IC50 (Sortase A [2]) |
| --- | --- | --- | --- |
| O=c1sn(-c2cccc3c2CCC3)c(=O)n1Cc1ccccc1 | > 100 µg/mL | 4.4 µM | 45.6 µM |
| O=c1sn(-c2cccc3ccccc23)c(=O)n1Cc1ccc(Cl)c(Cl)c1 | 50 µg/mL (≈ 124 µM) | 0.9 µM | 14.4 µM |
| COc1ccc(Cn2c(=O)sn(-c3c(C)noc3C)c2=O)cc1 | > 100 µg/mL | 1.2 µM | 5 µM |
| Cc1ccc(Cn2c(=O)sn(Cc3ccccc3)c2=O)cc1 | 12.5 µg/mL (≈ 40 µM) | 5.1 µM | 35.7 µM |
| O=c1sn(-c2cccc3ccccc23)c(=O)n1Cc1ccc(F)cc1 | 100 µg/mL (≈ 284 µM) | 4.1 µM | 5.9 µM |
| CCn1c(=O)sn(-c2c(C)noc2C)c1=O | > 100 µg/mL | 1.5 µM | 6.3 µM |
| O=c1sn(-c2cccc3c2OCO3)c(=O)n1Cc1ccccc1 | > 100 µg/mL | 3.4 µM | 4.7 µM |
| CCCCn1c(=O)sn(-c2c(C)noc2C)c1=O | > 100 µg/mL | 1.1 µM | 4.1 µM |
| O=c1sn(Cc2ccccc2)c(=O)n1Cc1ccccc1Cl | 12.5 µg/mL (≈ 37.6 µM) | 3.4 µM | 28 µM |
| O=c1sn(-c2cccc3ccccc23)c(=O)n1Cc1cccc(O)c1 | > 100 µg/mL | 1.6 µM | 9.2 µM |
| Cn1c(=O)sn(-c2cccc3ccccc23)c1=O | 100 µg/mL (≈ 387 µM) | 0.8 µM | 8 µM |
| CCCCn1sc(=O)n(CCCC)c1=O | 3.1 µg/mL (≈ 13.5 µM) | 43.9 µM | > 50 µM |
| Cn1c(=O)sn(Cc2ccccc2)c1=O | 12.5 µg/mL (≈ 56.2 µM) | 3.5 µM | 23.6 µM |
| O=c1sn(CCc2ccccc2)c(=O)n1Cc1ccccc1 | 12.5 µg/mL (≈ 40 µM) | 10.1 µM | 42.7 µM |
| O=c1sn(C2CCCC2)c(=O)n1C1CCCCC1 | 6.2 µg/mL (≈ 23.1 µM) | 10.2 µM | > 50 µM |
| CCn1sc(=O)n(Cc2ccc(Cl)cc2)c1=O | 6.2 µg/mL (≈ 22.9 µM) | 8.7 µM | > 50 µM |

| SMILES | MIC (Staphylococcus aureus) | IC50 (Sortase A [1]) | IC50 (Sortase A [2]) |
| --- | --- | --- | --- |
| CCn1c(=O)sn(-c2cccc3ccccc23)c1=O | > 100 µg/mL | 0.7 µM | 8.2 µM |
| Cc1noc(C)c1-n1sc(=O)n(C(C)C)c1=O | > 100 µg/mL | 12.6 µM | > 50 µM |
| O=c1sn(Cc2ccccc2)c(=O)n1Cc1ccccc1 | 12.5 µg/mL (≈ 41.9 µM) | 7 µM | 12.9 µM |
| CC(C)n1c(=O)sn(CCc2ccccc2)c1=O | 25 µg/mL (≈ 94.6 µM) | > 100 µM | > 50 µM |
| CCCCn1c(=O)sn(Cc2ccccc2)c1=O | 6.2 µg/mL (≈ 23.5 µM) | 8.4 µM | 21.2 µM |
| O=c1sn(-c2cccc3ccccc23)c(=O)n1Cc1ccc(Cl)cc1 | 100 µg/mL (≈ 271 µM) | 0.7 µM | 23.1 µM |
| Cc1ccc(Cn2c(=O)sn(-c3cccc4ccccc34)c2=O)cc1 | 100 µg/mL (≈ 287 µM) | 1.2 µM | 12.6 µM |
| O=c1sn(-c2cccc3c2CCCC3)c(=O)n1Cc1ccccc1 | 50 µg/mL (≈ 148 µM) | 6 µM | 31.9 µM |
| Cc1noc(C)c1-n1sc(=O)n(Cc2ccc(Cl)cc2)c1=O | > 100 µg/mL | 1 µM | 4.1 µM |
| O=c1sn(Cc2ccccc2)c(=O)n1-c1cccc(F)c1 | 12.5 µg/mL (≈ 41.3 µM) | > 100 µM | > 50 µM |
| O=c1sn(-c2cccc3ccccc23)c(=O)n1Cc1ccc(O)cc1 | 100 µg/mL (≈ 285 µM) | 2.6 µM | 4.7 µM |
| CCn1sc(=O)n(Cc2ccc(C)cc2)c1=O | 6.2 µg/mL (≈ 24.8 µM) | 16.7 µM | > 50 µM |
| CCn1sc(=O)n(CCc2ccccc2)c1=O | 6.2 µg/mL (≈ 24.8 µM) | 16.3 µM | > 50 µM |
| O=c1sn(-c2cccc3ccccc23)c(=O)n1Cc1ccccc1O | > 100 µg/mL | 1.3 µM | 32.2 µM |
| Cc1ccc(Cn2c(=O)sn(-c3c(C)noc3C)c2=O)cc1 | > 100 µg/mL | 1.1 µM | 4.7 µM |
| O=c1sn(Cc2ccccc2)c(=O)n1Cc1ccc(Cl)c(Cl)c1 | 12.5 µg/mL (≈ 34 µM) | 2.9 µM | 19.7 µM |
